# Assay outcomes: PubChem BioAssay, The Scripps Research Institute Molecular Screening Center
# CHO parental Ca – counter-screen: ATP calcium response change in parental CHO cells; parental CHO-K1, ATP-induced calcium, Fluo-8 fluorescence; inhibition, % at 5.6 µM; 330,000 tested, 0.63% active;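 active means inhibition above that plate's mean sample inhibition plus 3 SD, cut at about 26% in these data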;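 further: 0% = ATP-challenged DMSO wells and 100% = DMSO wells without ATP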
#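 Assay system: untransfected parental CHO cell line. Also added: ATP agonist challenge. Dosing: one dose, 5.6 µM nominal. Measured by: Fluo-8 fluorescence. Read-out: % inhibition. Benchmarks: ATP wells versus no-ATP DMSO wells. Repeats: no replicates.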
# GPR7 antag – antagonists of human GPR7 (neuropeptides B/W receptor 1) | P48145 | GPR7-expressing cells, fluorescence antagonist assay | inhibition, % at 4.4 µM | 290,000 tested, 1.1% active; in the data active means inhibition above about 16%, passing the limit was not always enough;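 further: cells stimulated with the agonist NPW; 0% = agonist with vehicle and 100% = vehicle without agonist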
# OX1R antag-1 – antagonists of human orexin 1 receptor (OX1R); O43613; OX1R-expressing cells, FRET antagonist read-out; inhibition, % at 6.6 µM; 330,000 tested, 1.8% active; AID 485270; in the data active means inhibition mostly above about 38%, no sharp cut-off; inactive means mostly below about 40%;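 further: 0% = agonist challenge alone and 100% = reference antagonist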
# zfTRPN1 agonist – zebrafish TRPN1 (NompC) channel agonism. HEK293 zebrafish TRPN1-YFP, Fluo-8 calcium fluorescence; 100% = response to 87 µM carbachol. activation, % at 3 µM. 220,000 tested, 0.18% active;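 active means activation above its plate's cutoff, the mean activation of test wells on that plate plus 3 SD, cut at about 19% in these data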;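 further: 0% = DMSO alone and 100% = 87 µM carbachol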
#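 Assay system: Zebrafish TRPN1-YFP in HEK293 cells | Incubation: Dye loading 1 h at 37 °C, then 30 min room temperature | Measured by: Kinetic Fluo-8 fluorescence, ex 470-495, em 515-575 nm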
# OX1R antag-2 – human HCRTR1 antagonism; CHO/OX1R cells, Fluo-8 calcium fluorescence, orexin A; AID 434989; 330,000 tested, 0.43% active; O43613; inhibition, % at 5 µM;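 active means inhibition above its plate's threshold, mean inhibition of all tested compounds on the plate plus 3 SD, cut at about 37% in these data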;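 further: 0% = orexin A challenge wells and 100% = SB-334867-A antagonist wells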
# TRPML3 agonist – activates the human TRPML3 channel. Q8TDD5. HEK293 TRPML3-YFP, Fluo-8 calcium fluorescence; 100% = the carbachol control signal. activation, % at 3 µM. 220,000 tested, 0.29% active;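 active means activation above its plate's cutoff, the mean activation of the plate's test wells plus 3 SD, cut at about 12% in these data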;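 further: 0% = DMSO only wells and 100% = carbachol wells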
#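 system = HEK293 cells stably carrying human TRPML3-YFP | doses = one concentration, 3 µM nominal, 0.3% DMSO | timing = dye loading 1 h 37 °C then 30 min ambient, 125 s read | detection = Fluo-8 calcium dye fluorescence, ex 470-495, em 515-575 nm | benchmarks = high control carbachol 87 µM, low control DMSO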
# OX1R HTRF conf – OX1R (human) antagonism, HTRF confirmed; shares compounds with OX1R antag-1; OX1R-expressing cells, HTRF antagonist assay; inhibition, % at 6.6 µM; 1,800 tested, 49% active; in the data active means inhibition above about 55%;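 further: CHO cells expressing OX1R stimulated with orexin A at about EC80; 0% = agonist challenge alone and 100% = reference antagonist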
# CHO-K1 HTRF cnt – counter-screen for OX1R antagonists: effect in parental CHO-K1 cells; 1,800 tested, 48% active; shares compounds with OX1R antag-1; inhibition, % at 6.6 µM; HTRF counterscreen; in the data active means inhibition above about 17%;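 further: 0% = agonist challenge with vehicle and 100% = vehicle alone without agonist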
# An asterisk follows results filed as active; x = no result shown. Most compounds without a hit are left out; they make up all but 3.2% or so of the library.
SMILES,CHO parental Ca,GPR7 antag,OX1R antag-1,zfTRPN1 agonist,OX1R antag-2,TRPML3 agonist,OX1R HTRF conf,CHO-K1 HTRF cnt
CC(C)n1c(O)c(C2c3cc(Cl)ccc3Oc3[nH]c(=O)n(C(C)C)c(=O)c32)c(=O)[nH]c1=O (centres undefined),x,-9,x,1,x,0,x,x
O=C1NC(=O)C(=Cc2ccc(N3CCOCC3)o2)C(=O)N1,3,-6,92*,2,-15,3,50,99*
CCc1nnc(NC(=O)CCc2nc(C3=CCN(C)CC3)no2)s1,-4,-13,98*,0,-1,0,14,11
Cc1ccc(C(=O)O)cc1N=Nc1c(O)[nH]c(=O)[nH]c1=O,-3,-8,154*,1,4,1,57*,101*
O=C(O)c1cccc(N=Nc2c(O)[nH]c(=O)[nH]c2=O)c1,-13,-3,138*,1,3,0,62*,92*
CC1OC(C[N+](C)(C)C)CC1O (centres undefined),-9,x,9,x,-5,x,x,x
O=C1OC(c2ccc([N+](=O)[O-])cc2)=N/C1=C/N1CC2CC(C1)c1cccc(=O)n1C2 (centres undefined),-16,-6,80*,5,-5,5,25,18*
CC(NCc1ccc(Cl)c(Cl)c1)C(O)c1ccccc1 (centres undefined),-18,-1,7,-1,-5,0,x,x
